# Results as given in ChEMBL document CHEMBL1275434, “In vitro evaluation of CBR-2092, a novel rifamycin-quinolone hybrid antibiotic: studies of the mode of action in Staphylococcus aureus” (Antimicrob Agents Chemother, 2008).
# Calls of active or inactive are those of the source. No cut-off for these calls is given here.
# Tests used:
# Staphylococcus aureus [1] = assay: Antimicrobial activity against rifampin-sensitive Staphylococcus aureus CB190 harboring rpoB Q468L mutant gene by broth microdilution method; type: functional
# Summary of the method: (§1)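 CLSI broth microdilution MIC in cation-adjusted Mueller-Hinton (MHII) broth supplemented with 0.002% (vol/vol) polysorbate 80, included to limit compound loss to plastic surfaces.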
# Staphylococcus aureus [2] = assay: Antimicrobial activity against Staphylococcus aureus CB1953 harboring rpoB H481Y, gyrA S84L, gyrA V598I, parC S80F, parC R570H mutant genes selected after CBR-2092 exposure for 7 days; type: functional; conditions: CB1953, 168 h
# Staphylococcus aureus [3] = assay: Inhibition of DNA synthesis in Staphylococcus aureus CB190 assessed as decrease in [methyl-3H]thymidine incorporation at 0.032 ug/ml; type: functional, organism-based
# Staphylococcus aureus [4] = assay: Antimicrobial activity against Staphylococcus aureus CB815 harboring rpoB H481Y, gyrA […] and parC S80F mutant genes; type: functional
# Staphylococcus aureus [5] = assay: Antimicrobial activity against Staphylococcus aureus CB1947 harboring rpoB H481Y, gyrA S84L, E697 deficient gyrA, parC G167V mutant genes selected after CBR-2092 exposure for 20 days; conditions: CB1947, 480 h
# Staphylococcus aureus [6] = assay: Inhibition of protein synthesis in Staphylococcus aureus CB190 assessed as decrease in L-[3,4,5-3H]leucine incorporation at 0.032 ug/ml; type: functional, organism-based
# Staphylococcus aureus [7] = assay: Inhibition of DNA synthesis in quinolone-resistant Staphylococcus aureus CB814 harboring gyrA S84L and parC S80F mutant genes assessed as decrease in [methyl-3H]thymidine incorporation at 0.032 ug/ml; type: functional, organism-based
# Summary of the method: (§2)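 Macromolecular synthesis time course in S. aureus, measuring incorporation of [methyl-3H]thymidine (DNA), [5,6-3H]uridine (RNA) or [2,3-3H]D-alanine (cell wall). At each time point, incorporation is expressed as percent of the DMSO-treated control culture. Incorporation at time zero is set to 100%.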
# Staphylococcus aureus [8] = assay: Antimicrobial activity against Staphylococcus aureus CB812 harboring rpo B H481Y and gyrA S84L mutant genes by broth microdilution method; type: functional; summary of the method: as §1
# Staphylococcus aureus [9] = assay: Inhibition of cell wall synthesis in Staphylococcus aureus CB190 assessed as decrease in [2,3-3H]D-alanine incorporation at 0.032 ug/ml; type: functional, organism-based
# Staphylococcus aureus [10] = assay: Inhibition of cell wall synthesis in quinolone-resistant Staphylococcus aureus CB814 harboring gyrA S84L and parC S80F mutant genes assessed as decrease in [2,3-3H]D-alanine incorporation at 0.032 ug/ml; type: functional, organism-based; summary of the method: as §2
# Staphylococcus aureus [11] = assay: Antimicrobial activity against rifampin-sensitive Staphylococcus aureus CB190 by broth microdilution method; type: functional; summary of the method: as §1
# Staphylococcus aureus [12] = assay: Antimicrobial activity against rifampin-sensitive Staphylococcus aureus CB190 harboring rpoB H481N mutant gene by broth microdilution method; type: functional; summary of the method: as §1
# Staphylococcus aureus [13] = assay: Inhibition of DNA synthesis in rifamycin-resistant Staphylococcus aureus CB370 harboring rpoB H481Y mutant gene assessed as [methyl-3H]thymidine incorporation at 0.032 ug/ml; type: functional, organism-based; summary of the method: as §2
# Staphylococcus aureus [14] = assay: Inhibition of RNA synthesis in quinolone-resistant Staphylococcus aureus CB814 harboring gyrA S84L and parC S80F mutant genes assessed as decrease in [5,6-3H]uridine incorporation at 0.032 ug/ml; type: functional, organism-based; summary of the method: as §2
# Staphylococcus aureus [15] = assay: Inhibition of protein synthesis in rifamycin-resistant Staphylococcus aureus CB370 harboring rpoB H481Y mutant gene assessed as L-[3,4,5-3H]leucine incorporation at 0.032 ug/ml; type: functional, organism-based
# Summary of the method: (§3)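 Time-course radiolabel incorporation in S. aureus cultures with test agent. Precursors: [methyl-3H]thymidine (DNA), [5,6-3H]uridine (RNA), L-[3,4,5-3H]leucine (protein), [2,3-3H]D-alanine (cell wall). At each time point, incorporation with agent is expressed relative to the DMSO-treated control culture as percent incorporation. Time-zero incorporation is set to 100%.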
# Staphylococcus aureus [16] = assay: Antimicrobial activity against Staphylococcus aureus CB815 harboring rpoB H481Y, gyrA S84L and parC S80F mutant genes by broth microdilution method
# Staphylococcus aureus [17] = assay: Inhibition of cell wall synthesis in rifamycin-resistant Staphylococcus aureus CB370 harboring rpoB H481Y mutant gene assessed as [2,3-3H]D-alanine incorporation at 0.032 ug/ml; type: functional, organism-based; summary of the method: as §2
# Staphylococcus aureus [18] = assay: Antimicrobial activity against rifampin-sensitive Staphylococcus aureus CB190 harboring rpo BH481D mutant gene by broth microdilution method; type: functional; summary of the method: as §1
# Staphylococcus aureus [19] = assay: Antimicrobial activity against rifampin-sensitive Staphylococcus aureus CB190 harboring rpoB N474K mutant gene by broth microdilution method; type: functional; summary of the method: as §1
# Staphylococcus aureus [20] = assay: Inhibition of RNA synthesis in Staphylococcus aureus CB190 assessed as decrease in [5,6-3H]uridine incorporation at 0.032 ug/ml; type: functional, organism-based
# Staphylococcus aureus [21] = assay: Antimicrobial activity against Staphylococcus aureus CB814 harboring fluoroquinolone-resistant gyrA S84L and parC S80F mutant genes by broth microdilution method; type: functional; summary of the method: as §1
# Staphylococcus aureus [22] = assay: Antimicrobial activity against Staphylococcus aureus CB370 harboring rpoB H481Y mutant gene; type: functional
# Staphylococcus aureus [23] = assay: Antimicrobial activity against Staphylococcus aureus CB811 harboring quinolone-resistant gyrA S84L mutant gene by broth microdilution method; type: functional; summary of the method: as §1
# Staphylococcus aureus [24] = assay: Antimicrobial activity against Staphylococcus aureus CB809 harboring rpoB H481Y and parC S80F mutant genes by broth microdilution method
# Staphylococcus aureus [25] = assay: Antimicrobial activity against Staphylococcus aureus CB370 harboring rifampin-resistant rpoB H481Y mutant gene by broth microdilution method; type: functional; summary of the method: as §1
# [26] = Inhibition of Staphylococcus aureus wild-type RNA polymerase RpoB
# Summary of the method: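 Recombinant S. aureus σA RNA polymerase holoenzyme in a single-round transcription assay using the pGL2B-T7A1-G-less template. The 272-nucleotide G-less RNA product was quantified by gel electrophoresis. IC50 is the concentration halving the product formed without test agent.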
# Staphylococcus aureus [27] = assay: Antimicrobial activity against Staphylococcus aureus CB814 harboring […] and parC S80F mutant genes; type: functional
# Staphylococcus aureus [28] = assay: Antimicrobial activity against rifampin-sensitive Staphylococcus aureus CB190 harboring rpoB H472 mutant gene by broth microdilution method; type: functional; summary of the method: as §1
# Staphylococcus aureus [29] = assay: Antimicrobial activity against Staphylococcus aureus CB1952 harboring rpoB S486L, gyrA […], gyrA E88Q, gyrA G532S, parC S80F, parC E84L mutant genes selected after CBR-2092 exposure for 21 days; type: functional; conditions: CB1952, 504 h
# Staphylococcus aureus [30] = assay: Antimicrobial activity against Staphylococcus aureus CB1954 harboring rpoB H481Y, gyrA S84L, K809 deficient gyrA, parC S80F, parC A523D mutant genes selected after CBR-2092 exposure for 7 days; type: functional; conditions: CB1954, 168 h; summary of the method: as §1
# Staphylococcus aureus [31] = assay: Inhibition of protein synthesis in quinolone-resistant Staphylococcus aureus CB814 harboring gyrA S84L and parC S80F mutant genes assessed as decrease in L-[3,4,5-3H]leucine incorporation at 0.032 ug/ml; type: functional, organism-based; summary of the method: as §3
# Staphylococcus aureus [32] = assay: Antimicrobial activity against rifampin-sensitive Staphylococcus aureus CB190 harboring rpoB A477V mutant gene by broth microdilution method; type: functional; summary of the method: as §1
# Staphylococcus aureus [33] = assay: Antimicrobial activity against rifampin-sensitive Staphylococcus aureus CB190 harboring rpoB D471G mutant gene by broth microdilution method; type: functional; summary of the method: as §1
# Staphylococcus aureus [34] = assay: Antimicrobial activity against rifampin-sensitive Staphylococcus aureus CB190 harboring rpoB Q468K mutant gene by broth microdilution method; type: functional; summary of the method: as §1
# Staphylococcus aureus [35] = assay: Antimicrobial activity against Staphylococcus aureus CB1884; type: functional
# [36] = Inhibition of Staphylococcus aureus RpoB H481Y mutant
# Summary of the method: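 Recombinant S. aureus σA RNA polymerase holoenzyme carrying RpoB H481Y. Single-round transcription of the pGL2B-T7A1-G-less template. The 272-nt G-less RNA product is quantified by gel electrophoresis. IC50 is the concentration that inhibits 50% of product formed without inhibitor.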
# Staphylococcus aureus [37] = assay: Antimicrobial activity against Staphylococcus aureus CB190 by broth microdilution method; type: functional
# Staphylococcus aureus [38] = assay: Antimicrobial activity against Staphylococcus aureus CB808 harboring quinolone-resistant parC S80F mutant gene by broth microdilution method; type: functional; summary of the method: as §1
# Staphylococcus aureus [39] = assay: Antimicrobial activity against rifampin-sensitive Staphylococcus aureus CB190 harboring rpoB E473 mutant gene by broth microdilution method; type: functional; summary of the method: as §1
# Staphylococcus aureus [40] = assay: Antimicrobial activity against Staphylococcus aureus CB1887 harboring rpoB R484H, L520 deficient gyrA, […], R236 duplicated parC and parC H103Y mutant genes selected after ABT-719 exposure for 20 days; type: functional; conditions: CB1887, 480 h
# Staphylococcus aureus [41] = assay: Antimicrobial activity against rifampin-sensitive Staphylococcus aureus CB190 harboring rpoB D471Y mutant gene by broth microdilution method; type: functional; summary of the method: as §1
# Staphylococcus aureus [42] = assay: Inhibition of RNA synthesis in rifamycin-resistant Staphylococcus aureus CB370 harboring rpoB H481Y mutant gene assessed as [5,6-3H]uridine incorporation at 0.032 ug/ml; type: functional, organism-based; summary of the method: as §2
# Staphylococcus aureus [43] = assay: Antimicrobial activity against rifampin-sensitive Staphylococcus aureus CB190 harboring rpoB H481Y mutant gene by broth microdilution method; type: functional; summary of the method: as §1
smiles,measurement,setting,value
CO[C@H]1/C=C/O[C@@]2(C)Oc3c(C)c(O)c4c(O)c(c(/C=N/N5CCN(C)CC5)c(O)c4c3C2=O)NC(=O)/C(C)=C\C=C\[C@H](C)[C@H](O)[C@@H](C)[C@@H](O)[C@@H](C)[C@H](OC(C)=O)[C@@H]1C [RIFAMPIN],MIC,Staphylococcus aureus [1],> 64 µg/mL
same,MIC,Staphylococcus aureus [2],> 125 µg/mL
same,Activity,Staphylococcus aureus [3],Active
same,MIC,Staphylococcus aureus [4],> 125 µg/mL
same,MIC,Staphylococcus aureus [5],> 250 µg/mL
same,Activity,Staphylococcus aureus [6],Active
same,Activity,Staphylococcus aureus [7],Active
same,MIC,Staphylococcus aureus [8],> 250 µg/mL
same,Activity,Staphylococcus aureus [9],Active
same,Activity,Staphylococcus aureus [10],Active
same,MIC,Staphylococcus aureus [11],0.008 µg/mL
same,MIC,Staphylococcus aureus [12],2 µg/mL
same,Activity,Staphylococcus aureus [13],inactive
same,Activity,Staphylococcus aureus [14],Active
same,Activity,Staphylococcus aureus [15],inactive
same,MIC,Staphylococcus aureus [16],> 250 µg/mL
same,Activity,Staphylococcus aureus [17],inactive
same,MIC,Staphylococcus aureus [18],> 64 µg/mL
same,MIC,Staphylococcus aureus [19],2 µg/mL
same,Activity,Staphylococcus aureus [20],Active
same,MIC,Staphylococcus aureus [21],0.008 µg/mL
same,MIC,Staphylococcus aureus [22],> 250 µg/mL
same,MIC,Staphylococcus aureus [23],0.008 µg/mL
same,MIC,Staphylococcus aureus [24],> 250 µg/mL
same,MIC,Staphylococcus aureus [25],> 250 µg/mL
same,IC50,[26],15 nM
same,MIC,Staphylococcus aureus [27],0.008 µg/mL
same,MIC,Staphylococcus aureus [28],32 µg/mL
same,MIC,Staphylococcus aureus [29],> 250 µg/mL
same,MIC,Staphylococcus aureus [30],> 125 µg/mL
same,Activity,Staphylococcus aureus [31],Active
same,MIC,Staphylococcus aureus [32],1 µg/mL
same,MIC,Staphylococcus aureus [33],0.25 µg/mL
same,MIC,Staphylococcus aureus [34],> 64 µg/mL
same,MIC,Staphylococcus aureus [35],> 250 µg/mL
same,IC50,[36],> 25000 nM
same,MIC,Staphylococcus aureus [37],0.008 µg/mL
same,MIC,Staphylococcus aureus [38],0.008 µg/mL
same,MIC,Staphylococcus aureus [39],8 µg/mL
same,MIC,Staphylococcus aureus [40],> 250 µg/mL
same,MIC,Staphylococcus aureus [41],16 µg/mL
same,Activity,Staphylococcus aureus [42],inactive
same,MIC,Staphylococcus aureus [43],> 64 µg/mL
